Compound activity deposited in PubChem BioAssay by several laboratories.
BB579 growth dn: growth inhibitors of yeast BB579 in restrictive medium, primary screen, yeast lifespan-shortening project, S. cerevisiae. OD615, 48 h. inhibition, % at 10 µM. actives 0.51% (n = 140,000);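 active means inhibition above a set limit, 3 SD over the mean compound inhibition, cut at about 44% in these data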
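System: DeaD yeast strain BB579; buffer or medium: CSMM-D dextrose restrictive medium; technique: OD at 615 nm; schedule: 4 h cell preincubation, 48 h compound exposure, 30 °C humidified; doses: single 10 µM dose; controls: amphotericin B 10 µg/mL, positive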
Tb hexokinase: Trypanosoma brucei hexokinase 1 inhibitors, primary screen, biochemical, G6PDH-coupled NADH absorbance, MLSCN library; inhibition, % at 10 µM; actives 0.11% (n = 220,000); hexokinase 1 [Trypanosoma brucei]; recombinant TbHK1, G6PDH-coupled NADH A340;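 active means inhibition of 50% or more in the single-dose primary screen; inactive means inhibition below 50%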
sdo1 growth: growth rescue of sdo1-depleted yeast, primary screen, S. cerevisiae, bone marrow failure model. S. cerevisiae sdo1-depleted JHY4D growth rescue, OD600 30 h; active compounds read high; pdr5 snq2 efflux-pump mutant strain. z-score at 10 µM. actives 0.21% (n = 140,000);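 active means z-score above 3 at both the 24 hr and the 30 hr optical density reads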;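 further: z-score against mean and SD of all compound wells on the same plate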
p47phox inh: p47phox/p22phox peptide binding inhibitors, primary screen, biochemical, uHTS, NADPH oxidase regulatory subunit. inhibition, % at 24.7 µM. fluorescence polarization, 2 h. actives 0.53% (n = 220,000). AID 1274, 2008;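 active means inhibition above about 30%, limit read from the data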;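 further: 0% = p47phox with labelled peptide and 100% = labelled peptide alone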
Yeast life ext: compounds extending yeast replicative lifespan, primary screen, S. cerevisiae, OD615 | inhibition of the nicotinamide effect, % at 10 µM | AID 775, 2007 | S. cerevisiae growth with nicotinamide; deaD strain in restrictive glucose medium | actives 0.68% (n = 130,000);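 active means inhibition above a set limit, placed 3 SD over the median of all compounds, cut at about 26% in these data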;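 further: 0% = nicotinamide-treated wells and 100% = cells grown without nicotinamide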
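System: Modified budding yeast, DeaD strain | Buffer or medium: Restrictive glucose medium | Also added: 1.5 mM nicotinamide | Doses: 10 µM single point, 0.25% DMSO | Schedule: 48 h compound exposure at 30 °C, humidified | Detection: Absorbance at 615 nm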
RBBP9 inh: human RBBP9 inhibitors, primary screen, biochemical, fluorescence polarization, FP-Rh probe, HTS | Serine hydrolase RBBP9 (Homo sapiens), O75884 | recombinant RBBP9 | inhibition, % at 7.94 µM | actives 0.2% (n = 220,000);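 active means inhibition above the campaign mean of all tested compounds plus 3 SD, cut at about 14% in these data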;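 further: plate controls were DMSO wells with RBBP9 for no effect and wells lacking RBBP9 protein for full effect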
Target sequence (O75884 whole entry, looked up): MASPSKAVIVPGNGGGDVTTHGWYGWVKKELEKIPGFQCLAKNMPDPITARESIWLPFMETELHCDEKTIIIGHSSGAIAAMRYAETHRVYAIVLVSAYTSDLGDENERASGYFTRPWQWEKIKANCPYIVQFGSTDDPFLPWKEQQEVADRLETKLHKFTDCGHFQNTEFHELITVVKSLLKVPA
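Measured by: FP readout at 525/598 nm; material: recombinant human RBBP9; also added: Serine-hydrolase probe FP-Rh, 375 nM pre-mixing; medium: Tris buffer pH 8.0, NaCl, Pluronic; replication: one well per compound; doses: one concentration, 7.94 µM nominal, 0.794% DMSO; timing: preincubation 30 min plus labeling 45 min at 25 °C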
Numbers without * were called inactive; . = not tested or not shown; ! = not active in a repeat. Compounds with a hit are over-represented: about 1.6% of the library has one in this group of screens.

SMILES	BB579 growth dn	Tb hexokinase	sdo1 growth	p47phox inh	Yeast life ext	RBBP9 inh
COC(=O)C1=C(C(=O)OC)C(c2ccccc2O)c2sc(=O)[nH]c2S1 (stereo not drawn)	-44	1	-0.62	-8	45*	1
O=C(O)CSC(C(=O)Nc1ccc(Br)cc1)c1ccccc1 (stereo not drawn)	.	0	.	-4	.	-1
Cc1nc(NC(=O)CSc2nnc(N)s2)c(Cl)cc1Cl	.	1	.	-6	.	-4
CCCS(=O)(=O)c1c(S(=O)(=O)CCC)c2cnccn2c1C(=O)c1ccc(Cl)cc1	-18	-27	15*	-8	-4	1
CSC[C@@H]1NC(=S)N(c2ccc(C)cc2)C1=O	9	-7	-0.86	-9	31*	-4
COc1ccccc1N1C(=S)NC2CS(=O)(=O)CC21 (stereo not drawn)	.	-20	.	0	.	-5
CCOC(=O)c1sc(Nc2nc(OC)cc(OC)n2)nc1C	.	-11	.	.	.	-5
COc1ccc(OC)c(NC(=O)C2C3CCC(O3)C2C(=O)O)c1 (stereo not drawn)	-26	3	0.74	53*	-5	3
Cc1cc(C)cc(NS(=O)(=O)c2cnc(Cl)c(Cl)c2)c1	76*	-7	-1.6	-9	-18	-1
Cc1cc(C)c(C#N)c(SCC(=O)C2CC2)n1	.	-5	.	3	.	8
COc1ccc(-c2cc(C(F)(F)F)nc(S(C)(=O)=O)n2)cc1	-35	-39	-2.5	-6	85*	-7
COC(=O)c1cc2c(C)c(C)c3ccccn3c-2c1C(=O)OC	-35	-36	-0.43	-32	-10	-4
COc1cc(OC)cc(-c2nc3ccccc3c(=O)n2OC(=O)c2ccc(C)c(C)c2)c1	-37	24	-0.22	-4	64*	-5
CN(C)n1cccc1/C=C(\C#N)S(=O)(=O)c1ccc(Cl)cc1	.	-3	.	-3	.	-9
O=C(OC1CCCCC1)c1ccc2c(c1)C1C=CCC1C(C(=O)O)N2 (stereo not drawn)	-11	16	-0.75	39*	-1	-4
CCOC(=O)c1sc(N)c(C(N)=O)c1C	.	-16	.	30*	.	1
Cc1ccc2[nH]c(=O)c(CN(CCO)Cc3nnnn3CCc3ccccc3)cc2c1	-15	-17	1.4	-2	68*	5
COc1ccc(NC(=O)N2CCCC2C(=O)NCc2ccc(C)cc2)cc1 (stereo not drawn)	.	0	.	-2	.	-5
CCOc1ccc(N/N=C(/C#N)C(N)=O)cc1	97*	-4	-1.4	-1	-8	-1
COc1ccc(CNC[C@@H](CCCCN(C)Cc2ccc(OC)cc2)N2C[C@H](c3ccccc3)N(CCc3ccc(Cl)c(Cl)c3)C(=O)C2=O)cc1	.	10	.	50*	.	-3
CN(C)c1ccc(CN(C(=O)c2ccc(Cl)c([N+](=O)[O-])c2)C2CCS(=O)(=O)C2)cc1 (stereo not drawn)	.	-5	.	-7	.	-2
